Reference: ChEMBL document CHEMBL2417459, “Chrysophaentins are competitive inhibitors of FtsZ and inhibit Z-ring formation in live bacteria” (Bioorg Med Chem, 2013)
pIC50: −log10 of the molar value. In brackets after ≈: the same amount, converted by molar mass. One block for each molecule: values may come before it. Activity calls are given as the source filed them. No cut-off for these calls is given here.

How the values were obtained:
Escherichia coli [1] = assay: Inhibition of C-terminal YFP-fused Escherichia coli FtsZ cloned in Escherichia coli envA1 assessed as mislocalization of protein in polar region at 4.9 uM after 30 to 60 mins by fluorescence microscopic analysis
Summary of the method: (§1)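 envA1 carrying arabinose-inducible pFtsZ-YFP grown in LB with 20 µg/mL chloramphenicol at 37 °C to OD600 ~0.2, then induced with 0.4% L-arabinose for 30 min. Cells washed in PBS/tetracycline and resuspended in LB. 1 mL aliquots treated in 1% MeOH or 1% DMSO for 30 or 60 min. Imaged by confocal fluorescence (ex 488, em 558) plus DIC, 100× objective.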

Escherichia coli [2] = assay: Inhibition of C-terminal YFP-fused Escherichia coli FtsZ cloned in Escherichia coli envA1 assessed as mislocalization of protein throughout cell at 680 uM after 30 mins by fluorescence microscopic analysis; summary of the method: as §1
Escherichia coli [3] = assay: Inhibition of C-terminal RFP-fused Escherichia coli FtsZ cloned in Escherichia coli envA1 assessed as intact red fluorescent Z-ring formation at 680 uM after 30 to 60 mins by fluorescence microscopic analysis
Summary of the method: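 envA1 carrying arabinose-inducible pFtsZ-tdTomato (pFtsZ-RFP), induced and treated by the same protocol, 680 µM for 30 min. Red fluorescence imaged (ex 555, em 630) alongside the yellow channel and DIC at 30 and 60 min post induction.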

Escherichia coli [4] = assay: Inhibition of C-terminal YFP-fused Escherichia coli FtsZ cloned in Escherichia coli envA1 assessed as mislocalization of protein throughout cell at 120 uM after 30 to 60 mins by fluorescence microscopic analysis; summary of the method: as §1
Escherichia coli [5] = assay: Inhibition of C-terminal YFP-fused Escherichia coli FtsZ transformed in Escherichia coli envA1 assessed as Z ring formation at 125 uM after 30 to 60 mins by fluorescence microscopic analysis; summary of the method: as §1
Escherichia coli [6] = assay: Antibacterial activity against Escherichia coli K12 C600 envA1 assessed as growth inhibition after 18 hrs by microbroth dilution method; details: envA1, 18 h
Escherichia coli [7] = assay: Inhibition of recombinant Escherichia coli FtsZ GTPase activity expressed in Escherichia coli BL21 (DE3) assessed as production of inorganic phosphate up to 600 uM after 10 mins by malachite green-phosphomolybdate colorimetric assay in presence of triton X-100
Summary of the method: (§2)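 Recombinant EcFtsZ, purified by ammonium sulfate precipitation, ion exchange and gel filtration, used at 2 µM with 0.25 mM GTP in 50 mM MES pH 6.0, 100 mM KCl, 5 mM MgCl2. Incubated 10 min at 23 °C with serially diluted inhibitor. Pi read at 635 nm by malachite green-phosphomolybdate against a standard curve to give IC50. Triton X-100 at 0.01% where stated.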

Escherichia coli [8] = assay: Inhibition of C-terminal YFP-fused Escherichia coli FtsZ cloned in Escherichia coli envA1 assessed as protein dispersion in from of patches throughout cytoplasm at 125 uM after 30 to 60 mins by fluorescence microscopic analysis; summary of the method: as §1
[9] = target: T1, Cell division protein FtsZ (Staphylococcus aureus, UniProt P0A031); assay: Inhibition of recombinant Staphylococcus aureus FtsZ GTPase activity expressed in Escherichia coli BL21 (DE3) assessed as production of inorganic phosphate after 20 mins by malachite green-phosphomolybdate colorimetric assay
T1 sequence (P0A031 whole entry): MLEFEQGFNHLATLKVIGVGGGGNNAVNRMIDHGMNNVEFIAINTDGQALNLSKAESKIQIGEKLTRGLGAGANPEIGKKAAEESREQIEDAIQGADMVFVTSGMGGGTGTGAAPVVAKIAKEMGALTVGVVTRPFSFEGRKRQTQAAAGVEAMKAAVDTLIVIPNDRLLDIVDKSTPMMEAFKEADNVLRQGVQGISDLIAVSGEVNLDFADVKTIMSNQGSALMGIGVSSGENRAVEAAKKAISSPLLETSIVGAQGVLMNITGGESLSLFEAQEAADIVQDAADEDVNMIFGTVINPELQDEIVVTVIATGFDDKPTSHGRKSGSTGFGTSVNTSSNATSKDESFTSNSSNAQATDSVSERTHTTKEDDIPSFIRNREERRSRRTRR
Summary of the method: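 SaFtsZ (recombinant; stored at −80 °C in 50 mM Tris pH 7.4, 50 mM KCl, 1 mM EDTA, 10% glycerol), 6 µM, with 0.25 mM GTP in 50 mM MES pH 6.0, 100 mM KCl, 5 mM MgCl₂. Run 20 min at 30 °C with serially diluted inhibitor. Pi read at 635 nm against a standard curve to give IC₅₀. DMSO control up to 8%.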

[10] = target: T2, Cell division protein FtsZ (Staphylococcus aureus) (UniProt P0A031); assay: Inhibition of recombinant Staphylococcus aureus FtsZ GTPase activity expressed in Escherichia coli BL21 (DE3) assessed as production of inorganic phosphate up to 600 uM after 20 mins by malachite green-phosphomolybdate colorimetric assay in presence of triton X-100
T2 sequence (whole entry): T1 sequence (P0A031 whole entry)
Summary of the method: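 Recombinant SaFtsZ at 6 µM with 0.25 mM GTP in 50 mM MES pH 6.0, 100 mM KCl, 5 mM MgCl2, plus 0.01% Triton X-100. Incubated 20 min at 30 °C with serially diluted inhibitor. Pi measured at 635 nm by malachite green-phosphomolybdate against a standard curve.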

[11] = Inhibition of recombinant Escherichia coli FtsZ GTPase activity expressed in Escherichia coli BL21 (DE3) assessed as production of inorganic phosphate after 10 mins by malachite green-phosphomolybdate colorimetric assay; summary of the method: as §2
Escherichia coli [12] = assay: Inhibition of C-terminal YFP-fused Escherichia coli FtsZ cloned in Escherichia coli envA1 assessed as protein dispersion in from of patches throughout cytoplasm at 340 uM after 30 to 60 mins by fluorescence microscopic analysis; summary of the method: as §1
[13] = target: T3, Cell division protein FtsZ (Bacillus subtilis) (UniProt A5Z1V5); assay: Inhibition of Bacillus subtilis SU570 GFP-fused FtsZ assessed as perturbation of Z-ring formation at 12 uM after 60 mins by fluorescence microscopic analysis
T3 sequence (whole entry): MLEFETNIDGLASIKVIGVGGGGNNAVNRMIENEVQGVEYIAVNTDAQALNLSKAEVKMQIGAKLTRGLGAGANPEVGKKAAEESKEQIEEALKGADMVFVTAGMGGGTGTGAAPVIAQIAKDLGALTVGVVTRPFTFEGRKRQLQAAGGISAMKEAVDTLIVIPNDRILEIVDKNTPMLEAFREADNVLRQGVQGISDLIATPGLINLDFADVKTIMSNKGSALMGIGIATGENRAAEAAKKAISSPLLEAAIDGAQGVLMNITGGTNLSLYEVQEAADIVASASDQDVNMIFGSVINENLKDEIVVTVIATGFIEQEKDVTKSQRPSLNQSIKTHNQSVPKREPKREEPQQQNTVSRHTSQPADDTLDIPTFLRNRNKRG

[14] = target: T4, Cell division protein FtsZ (Bacillus subtilis, UniProt A5Z1V5); assay: Inhibition of Bacillus subtilis FtsZ GTPase activity assessed as production of inorganic phosphate measured up to 60 mins by malachite green-phosphomolybdate colorimetric assay
T4 sequence (A5Z1V5 whole entry): T3 sequence (whole entry)

[15] = target: T3, Cell division protein FtsZ (Bacillus subtilis); assay: Displacement of [3H]-GTP from Bacillus subtilis FtsZ assessed as equilibrium association constant by scintillation counting assay
Summary of the method: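 Nucleotide-free B. subtilis FtsZ (70 nM) incubated with 3H-GTP (100 nM) and competitor. FtsZ-bound label measured by co-sedimentation and scintillation counting. 3H-GTP binding constant determined separately. Data fit to a simple competition model.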

[16] = target: T3, Cell division protein FtsZ (Bacillus subtilis); assay: Displacement of mant-GTP from Bacillus subtilis FtsZ by fluorescence anisotropy analysis
Summary of the method: (§3)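 Nucleotide-free B. subtilis FtsZ (380 nM) with mant-GTP (500 nM), titrated with competitor. Displacement read as the change in fluorescence anisotropy and fit by least squares to a simple competition model. GTP (150 µM) served as the displacement control.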

[17] = target: T3, Cell division protein FtsZ (Bacillus subtilis); assay: Displacement of mant-GTP from Bacillus subtilis FtsZ assessed as equilibrium association constant by fluorescence anisotropy analysis; summary of the method: as §3
Escherichia coli [18] = assay: Inhibition of C-terminal YFP-fused Escherichia coli FtsZ cloned in Escherichia coli envA1 assessed as Z ring formation at 340 uM after 30 to 60 mins by fluorescence microscopic analysis; summary of the method: as §1

inhibition (Escherichia coli [2]): Active
inhibition (Escherichia coli [3]): inactive
SMILES: COc1ccc2cc3[n+](cc2c1OC)CCc1cc2c(cc1-3)OCO2

inhibition (Escherichia coli [12]): Active
inhibition [13]: Active
MIC50 (Escherichia coli [6]): 84 µM (≈ 31 µg/mL)
pIC50 [14]: 4.15
inhibition (Escherichia coli [7]): Active
Ka [15]: 0.87 ×10⁵ /M
inhibition [16]: Dose-dependent effect
pIC50 [9]: 4.42
inhibition [10]: Active
Ka [17]: 1.5 ×10⁵ /M
pIC50 [11]: 4.43
inhibition (Escherichia coli [18]): Active
SMILES: COc1cc(C/C=C(/Cl)Cc2cc(O)cc(O)c2)c(OC)cc1Cl

More lines, now with the values behind:

SMILES: Oc1ccc(Cl)cc1Cc1cc(Cl)cc(Cc2cc(Cl)ccc2O)c1O
inhibition (Escherichia coli [1]): Active

SMILES: CCN(CC)CCNc1nc(/C=C/c2ccc(Cl)cc2)nc2cc3ccccc3cc12
inhibition (Escherichia coli [4]): Active

SMILES: Oc1cc(O)c2c(c1)C/C(Cl)=C\Cc1cc(c(Cl)cc1O)Oc1c(O)cc(cc1O)C/C(Cl)=C\Cc1cc(c(Cl)cc1O)O2
inhibition (Escherichia coli [5]): Active
MIC50 (Escherichia coli [6]): 27 µM (≈ 18.3 µg/mL)
inhibition (Escherichia coli [7]): Active
inhibition (Escherichia coli [8]): Active
pIC50 [9]: 4.17
inhibition [10]: Active
pIC50 [11]: 5.00
